Reference: PMC9896170 (Xenobiotica; the fate of foreign compounds in biological …, 2022)

Key:
human CYP2A13 = target: T1, human CYP2A13 (Homo sapiens, UniProt Q16696); assay: Oxidation of flavonoids by reconstituted purified CYP2A13, products by LC-MS/MS; type: in vitro ADME; settings: LC-MS/MS product detection
T1 sequence (Q16696 1-494): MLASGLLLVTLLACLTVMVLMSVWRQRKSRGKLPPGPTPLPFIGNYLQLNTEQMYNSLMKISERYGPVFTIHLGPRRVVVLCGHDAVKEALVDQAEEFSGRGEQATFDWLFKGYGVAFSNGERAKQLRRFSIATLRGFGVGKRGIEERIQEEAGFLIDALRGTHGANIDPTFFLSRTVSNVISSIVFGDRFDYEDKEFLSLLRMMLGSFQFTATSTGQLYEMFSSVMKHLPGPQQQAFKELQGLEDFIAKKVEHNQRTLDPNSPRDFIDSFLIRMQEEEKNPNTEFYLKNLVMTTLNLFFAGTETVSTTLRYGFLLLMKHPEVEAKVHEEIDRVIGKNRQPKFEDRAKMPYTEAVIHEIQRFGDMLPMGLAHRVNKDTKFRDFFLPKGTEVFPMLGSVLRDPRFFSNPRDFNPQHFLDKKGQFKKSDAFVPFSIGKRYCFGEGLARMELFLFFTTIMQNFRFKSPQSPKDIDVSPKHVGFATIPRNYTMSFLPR
Method in brief: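 Reconstituted system of purified E. coli-expressed human CYP2A13 (50 pmol), NADPH-P450 reductase (100 pmol), cytochrome b5 (100 pmol) and DLPC (50 μg). Flavonoid at 60 μM, 1 min preincubation, then NADPH-generating system added; 37 °C, 20 min. Stopped with ice-cold CH3CN, spun, supernatant run on positive-ESI LC-MS/MS. Products were identified from fragment ion spectra; rates were quantified with available standards, three separate determinations.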

human CYP1B1 = target: T2, human CYP1B1 (Homo sapiens, UniProt Q16678); assay: Oxidation of flavonoids by reconstituted purified CYP1B1, products by LC-MS/MS; type: in vitro ADME; settings: LC-MS/MS product detection
T2 sequence (Q16678 1-543): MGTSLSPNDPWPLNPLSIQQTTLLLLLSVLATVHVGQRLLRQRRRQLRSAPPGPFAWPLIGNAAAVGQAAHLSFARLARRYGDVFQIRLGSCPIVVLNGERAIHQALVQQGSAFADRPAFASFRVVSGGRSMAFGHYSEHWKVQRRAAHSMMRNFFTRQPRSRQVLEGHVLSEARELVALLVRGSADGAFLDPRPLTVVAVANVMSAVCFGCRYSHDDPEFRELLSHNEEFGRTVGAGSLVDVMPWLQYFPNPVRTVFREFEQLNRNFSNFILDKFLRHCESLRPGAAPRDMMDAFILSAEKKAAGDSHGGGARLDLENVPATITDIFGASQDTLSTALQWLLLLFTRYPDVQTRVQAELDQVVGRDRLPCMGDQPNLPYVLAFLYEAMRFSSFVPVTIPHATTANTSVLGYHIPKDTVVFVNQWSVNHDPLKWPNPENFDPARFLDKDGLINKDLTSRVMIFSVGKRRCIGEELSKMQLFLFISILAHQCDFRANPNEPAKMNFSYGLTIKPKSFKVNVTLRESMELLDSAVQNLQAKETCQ

Extent of oxidation by CYP2A13 (in words) (human CYP2A13) | Extent of oxidation by CYP1B1 (in words) (human CYP1B1) | Structure (SMILES)
only small amounts of products | only small amounts of products | COc1ccc(-c2cc(=O)c3c(O)cc(O)cc3o2)cc1OC [3′4′diMe57diOHF, 3′,4′-dimethoxy-5,7-dihydroxyflavone]
 | good substrate | COc1ccc(-c2cc(=O)c3ccccc3o2)cc1OC [3′4′diMeF, 3′,4′-Dimethoxyflavone]
